One assay has as its system K562. The experiment in a line: Cytotoxicity against human K562 cells after 48 hrs by MTT assay. The assay is classed as functional, cell-based. Particulars: K562, 48 h. A digest of the protocol: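 Log-phase K562 cells (5 × 10⁴ cells/mL) were exposed in quadruplicate to 10⁻⁴ to 10⁻⁸ g/L drug for 48 h at 37 °C under 5% CO₂. MTT (5 mg/mL) was then added for 4 h, and formazan was dissolved in 10% SDS/5% isobutanol/HCl for 12 h at room temperature. OD was read at 570 and 630 nm. Controls were saline or DMSO, with cisplatin as the positive control.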
(Formazan colour is commonly taken as a measure of viable cells.)

The test system of another assay is T-24. Briefly: Cytotoxicity against human T24 cells after 72 hrs by SRB assay. Particulars: T-24, 72 h.
A further assay relates to A549. The experiment in a line: Cytotoxicity against human A549 cells after 72 hrs by SRB assay. Conditions: A549, 72 h.

In brackets after ≈: the same amount, converted by molar mass.

The values that follow come from ChEMBL document CHEMBL1150166, “Cytotoxic 3,20-epoxy-ent-kaurane diterpenoids from Isodon eriocalyx var. laxiflora” (J Nat Prod, 2002).

For orientation: IC50 means the concentration that gives 50% inhibition. Low readings indicate greater potency in that assay, high ones weaker potency in that assay.

Take `C=C1C(=O)[C@]23C[C@H]1CC[C@H]2[C@]12CO[C@H](CC1=O)C(C)(C)[C@H]2[C@H](O)C3=O` [LAXIFLORIN J]: the values for the IC50 with K562, with T-24 and in the assay with A549 were 0.473 µg/mL (≈ 1.37 µM), 0.314 µg/mL (≈ 0.912 µM) and 49.1 µg/mL (≈ 142 µM), respectively.
In the case of `CC1(C)[C@H]2[C@H](O)C(=O)[C@@]34C[C@@H](CC[C@H]3[C@@]23CO[C@@H]1CC3=O)[C@@H](CO)C4=O` [LAXIFLORIN K], the IC50 was determined as 11.9 µg/mL (≈ 32.8 µM) in the assay with K562 and 1750 µg/mL (≈ 4840 µM) with T-24.
`C=C1[C@@H](OC(C)=O)[C@]23C[C@@]1(O)CC[C@H]2[C@]12CO[C@H](CC1=O)C(C)(C)[C@H]2[C@H](O)C3=O` [LAXIFLORIN M] yielded an IC50 with K562 of 219 µg/mL (≈ 541 µM).
Take `C=C1[C@@H]2CC[C@@H]3[C@](C2)(C(=O)[C@@H](O)[C@@H]2C(C)(C)[C@H]4CC(=O)[C@@]32CO4)[C@@H]1O` [LAXILORIN L]: the IC50 stood at 1.13 µg/mL (≈ 3.25 µM) with K562, 5.16 µg/mL (≈ 14.9 µM) in the assay with T-24 and 24.7 µg/mL (≈ 71.2 µM) with A549.
On to `C=C1C(=O)[C@]23C[C@H]1CC[C@H]2[C@]12CO[C@H](CC1=O)C(C)(C)C2=C(O)C3=O` [MAOECRYSTAL P], for which the IC50 was determined as 0.132 µg/mL (≈ 0.386 µM) with K562, 0.0512 µg/mL (≈ 0.15 µM) in the assay on T-24 and 69.5 µg/mL (≈ 203 µM) in the assay with A549.
